# Compound activity: PubChem BioAssay, PCMD
# Hits are enriched below; roughly 1% of the tested compounds scored in any of these assays.
# Yeast growth tox = Inhibits yeast growth, turbidity readout; S. cerevisiae wild-type growth, A595 turbidity, 16 h; growth inhibition, % at 25 µM (by protocol); 0.3% of 30,000 active; AID 685;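 active = mutant and wild-type yeast strains alike exhibit over 30% growth inhibition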;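 note: 0% = untreated cell controls and 100% = YPD media blanks without cells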
#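 System: S. cerevisiae wild-type or eIF2Bepsilon-R284H mutant strain; times: 16 h growth with compound, 30 °C; signal: absorbance at 595 nm (turbidity); measure: growth inhibition (%) versus cell controls and blanks; compound: 25 µM single dose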
# eIF2B yeast act = eIF2B (yeast) activity modulation | S. cerevisiae eIF2B-epsilon R284H, GCN4-lacZ luminescence | inhibition, % at 25 µM (by protocol) | 0.91% of 27,000 active;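 active = mutant luminescence inhibited past about 50% while wild type luminescence and mutant growth stay under set limits, limit read from the data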
#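 Material: yeast eIF2B-epsilon R284H mutant carrying GCN4–beta-galactosidase fusion. Medium: YPD yeast growth medium. Incubation: 16 h growth with compound at 30 °C, 90 min Beta-Glo step. Signal: Beta-Glo luminescence plus absorbance at 595 nm. Evaluation: % inhibition of reporter signal and growth versus controls. Doses: 25 µM single dose.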
# An asterisk follows results filed as active; ? = inconclusive; · = no result given.
SMILES,Yeast growth tox,eIF2B yeast act
Cc1cc(=O)n2nc(-c3ccc(C(F)(F)F)cc3)sc2n1,17,15
CC1CCCC(n2c(=S)[nH]c3ccccc3c2=O)C1C (stereo not drawn),32,·
Cc1cc(NCCO)nc(N2CCOCC2)n1,-11,-6
N#Cc1c(/N=C/c2cc(Br)cs2)sc2c1CCC2,0,60*
CCOc1ccc(-c2[nH]ncc2Oc2ccccc2OC)c(O)c1,32,8
C=CCn1c(C)cc(C(=O)CSc2n[nH]c(N)n2)c1C,4,·
O=c1c(Cl)c(N2CCCCC2)cnn1-c1nc2ccccc2[nH]1,-4,73*
COc1ccc(CCNC(=O)c2c[nH]c3ccccc3c2=O)cc1OC,7,4
CCOc1ccc(-n2nc(C(=O)N3CCOCC3)c3ccccc3c2=O)cc1,-11,59*
CCc1nc(SCc2cccnc2)[nH]c(=O)c1C,-11,-6
Cc1ccc2cc(CCNC(=O)c3ccc(Br)o3)c(=O)[nH]c2c1,-2,·
CCCOc1ccc(N2C(=O)CC(SC(=NCC)Nc3cccc(F)c3)C2=O)cc1 (stereo not drawn),-44,53*
N#Cc1c(/N=C/c2cccs2)sc2c1CCC2,0,-14
CCCCCC(=O)N(O)C1CC(=O)N(c2ccccc2)C1=O (stereo not drawn),38*,47
Cc1ccc(-c2cc(NC(=O)CCl)n(-c3ccccc3)n2)cc1,?,31
O=C(OCn1ncc(Br)c(Br)c1=O)c1c(F)cccc1F,82*,·
CC1=CCC(C(=O)O)(C(=O)N/N=C/c2cccs2)C(c2ccc([N+](=O)[O-])cc2)C1 (stereo not drawn),2,19
CCC1(C)N(O)C(C)(C)C(c2ccc(F)cc2)=[N+]1[O-] (stereo not drawn),-9,20
CCN(C(=O)COC(=O)c1[nH]c(C)c(C(C)=O)c1C)C1CCS(=O)(=O)C1 (stereo not drawn),-4,-3
Cc1ccc2nc(/C(C#N)=C\c3ccc(N4CCOCC4)o3)[nH]c2c1,·,65*
COc1ccc(OCC(O)CN2CCCCCC2)cc1 (stereo not drawn),-34,13
CCOC(=O)c1c(NC(=O)CN(C)C)sc(C(=O)N(CC)CC)c1C,-8,23
CN1C(=O)NC2(O)C(=O)c3ccccc3C12O (stereo not drawn),8,·
COc1ccc(-n2nc(C(=O)Nc3ccc4c(c3)OCO4)c3ccccc3c2=O)c(OC)c1,-33,-17
COc1ccc2c(c1)CCc1c(C(=O)NCc3cccnc3)noc1-2,-10,60*
SMILES,Yeast growth tox,eIF2B yeast act
COc1ccccc1NC(=O)Oc1ccc(C(C)=O)cc1,-4,14
CC(C)(C)C(=O)C(Cc1ccccc1Cl)n1cncn1 (stereo not drawn),74*,27
O=C1CC(O)(C(F)(F)F)Oc2c1ccc1ccccc21 (stereo not drawn),2,46
COc1ccc(/C(N)=N/OC(=O)c2cccc([N+](=O)[O-])c2)cc1,0,16
CCOC(=O)CC(N)c1ccc2c(c1)OCO2 (stereo not drawn),-22,14
Cc1cc(Cl)ccc1N=c1ssnc1Cl,79*,2
Cc1cc(N2CCN(C(=O)c3ccco3)CC2)n2ncc(-c3ccccc3)c2n1,94*,92
NC(=O)CSC1=Nc2ccccc2C2=NC(CC(=O)NCc3cccs3)C(=O)N12 (stereo not drawn),10,52*
CCOC(=O)C1=C(CSc2nc3c(cc2C#N)CN(C)CC3)OC(N)=C(C#N)C1c1ccccc1 (stereo not drawn),-6,18
COC(=O)c1ccc(C(=O)OC)c(NC(=O)CSc2nc(-c3ccco3)cc(C(F)(F)F)n2)c1,0,18
CC1(C)Cc2c(c(=S)nc(-c3ccccc3)n2CCOCCO)CO1,-7,51*
CCC(=O)Nc1c2c(nn1-c1ccc(C)cc1C)CSC2,8,52*
Clc1ccc2nc(N3CCCCC3)[nH]c2c1,14,37
